# Source: PubChem (several laboratories)
# Furin inhibitor: blocks human furin protease activity | purified furin, fluorogenic substrate cleavage | inhibition, % at 20 µM or 30 µM | actives 0.061% (n = 220,000); in the data active means inhibition above about 25%
# KLK5 inh: kallikrein 5 (human) inhibition; recombinant hK5, fluorogenic AMC substrate cleavage; AID 873; inhibition, % at 5 µM; actives 0.59% (n = 210,000);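 active means inhibition of 40% or more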;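 further: 0% = enzyme controls without compound and 100% = no-enzyme blanks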
# FXIa inh 1536: factor XIa (human) inhibition. AID 798. actives 0.14% (n = 220,000). inhibition, % at 5 µM. purified FXIa, Boc-Glu-Ala-Arg-AMC fluorogenic substrate. P03951;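 active means inhibition of at least 40%; inactive means inhibition below 40%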;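 further: fluorescence of freed AMC excited at 355 nm; 0% = enzyme without compound and 100% = no enzyme blank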
# Target sequence (P03951 19-387 limits assumed): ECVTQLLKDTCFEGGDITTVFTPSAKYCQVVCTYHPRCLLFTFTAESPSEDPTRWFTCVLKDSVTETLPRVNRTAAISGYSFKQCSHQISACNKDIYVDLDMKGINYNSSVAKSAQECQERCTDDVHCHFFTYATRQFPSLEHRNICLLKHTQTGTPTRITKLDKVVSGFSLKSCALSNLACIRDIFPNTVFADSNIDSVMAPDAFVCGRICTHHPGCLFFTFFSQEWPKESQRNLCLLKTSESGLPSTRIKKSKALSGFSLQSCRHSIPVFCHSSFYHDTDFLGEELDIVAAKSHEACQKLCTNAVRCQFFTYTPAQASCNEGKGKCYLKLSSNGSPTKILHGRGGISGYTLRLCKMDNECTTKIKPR
# Target sequence (P03951 388-625 limits assumed): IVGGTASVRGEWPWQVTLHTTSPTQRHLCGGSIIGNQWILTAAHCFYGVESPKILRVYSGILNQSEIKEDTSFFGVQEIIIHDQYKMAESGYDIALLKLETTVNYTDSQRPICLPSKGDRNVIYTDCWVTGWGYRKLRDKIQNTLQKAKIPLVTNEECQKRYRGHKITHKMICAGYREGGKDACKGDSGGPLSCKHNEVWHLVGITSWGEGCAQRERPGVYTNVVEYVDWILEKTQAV
# thrombin 1536: thrombin (human) inhibition. P00734. alpha-thrombin, Boc-VPR-AMC fluorogenic substrate cleavage. inhibition, % at 5 µM. actives 0.26% (n = 220,000);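 active means inhibition at or above 40%; inactive means inhibition below 40%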;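 further: 0% = enzyme with no compound and 100% = wells without enzyme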
#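 signal = AMC fluorescence, 355/460 nm | material = human alpha-thrombin enzyme | control set = enzyme without compound as high, wells lacking enzyme as low | times = reaction at room temperature | read-out basis = percent inhibition scaled between no-compound controls and no-enzyme blanks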
# m-calpain inh: calpain II (pig) inhibition; AID 1236; actives 0.37% (n = 220,000); purified calpain II, fluorogenic peptide substrate, 30 min; inhibition, % at 16 µM;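 active means inhibition above about 50%, limit read from the data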
# FXIIa inh: factor XIIa (human) inhibition; AID 800; actives 0.3% (n = 220,000); P00748; inhibition, % at 5 µM; purified FXIIa, Boc-QGR-AMC fluorogenic substrate, 2 h; in the data active means inhibition above about 40%;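 further: 0% = enzyme with no compound and 100% = blank without enzyme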
# The depositor's hits bear a star; / = not tested or not shown. Rows were chosen to be rich in hits. Some 1.4% of all compounds tested hit in one or more screens of this group.
SMILES,Furin inhibitor,KLK5 inh,FXIa inh 1536,thrombin 1536,m-calpain inh,FXIIa inh
COc1cc(/C=C/[N+](=O)[O-])ccc1OCc1cccc(C(=O)O)c1,-9,43*,21,26,2,17
CCn1c(-c2ccccc2)c[nH]c1=S,-25,-8,-7,-5,-39,4
O=C(Cn1ncc2c1-c1ccccc1OC2)Nc1ccc(Cl)cn1,-19,52*,4,-2,17,27
Cc1cc(-c2ccccc2)oc(=O)c1NC(=O)c1ccccc1,-24,-21,-11,1,16,-4
O=C(CS)Nc1ccc2ccccc2c1,-12,-1,-1,-7,30,4
COc1ccc(-n2nnnc2SCC#CCO)cc1,-22,5,6,1,-41,16
COc1cc([N+](=O)[O-])cc2sc(NC(C)=O)nc12,3,23,60*,39,-2,27
O=C(CS(=O)(=O)c1cccc(Cl)c1)Nc1ccccc1Cl,-23,2,-8,-2,-3,2
CCC(=O)n1nc(-c2cccnc2)nc1NCc1ccc(F)cc1,-11,4,3,/,-28,12
O=C1c2ccccc2C(=O)N1CCCCN1CCN(CCCCN2C(=O)c3ccccc3C2=O)CC1,26*,/,/,/,/,/
O=C(NCc1ccco1)c1cccc(N2CCCC2=O)c1,-9,-7,6,3,18,12
Cc1ccc(OC(=O)c2sc(Cl)nc2C)cc1C,-17,-4,-10,-7,6,6
Cc1cc(C)cc(OCCCOc2cccc3cccnc23)c1,-16,-14,6,-2,17,5
CNCc1cc2ccc(C)cc2[nH]c1=O,-21,45*,6,9,9,0
Cc1ccc(C(=O)O)cc1N1C(=O)c2cccc3cc(Br)cc(c23)C1=O,-18,-22,6,0,66*,17
CC(C)c1ccc(NC(=O)COc2ccccn2)cc1,-4,21,31,89*,19,26
COc1ccc(C(=O)Nc2cccc(S(C)(=O)=O)c2)cc1OC,-7,43*,28,11,27,22
CCCc1ccc(Oc2cn[nH]c2-c2ccc(O)c(C)c2O)cc1,-17,3,-12,-3,53*,0
Cc1ccc(C(=O)Oc2ccc(C(=O)COC(=O)C3CC(=O)N(Cc4ccco4)C3)cc2)cc1 (centres undefined),-26,-19,4,-4,18,14
O=C1C2CCCCC2C(=O)N1c1ccc(NC2CCN(Cc3ccccc3)CC2)c([N+](=O)[O-])c1 (centres undefined),-13,-4,-3,-2,84*,2
COc1ccc(CN(C(=O)c2snc(C(N)=O)c2N)C(C(=O)NC(C)(C)C)c2ccco2)cc1 (centres undefined),-25,11,-9,-3,-107,43*
O=C(Nc1ccccc1)c1ccn[nH]1,-19,-8,-3,3,4,13
O=C1CC(N2CCN(Cc3ccc(Cl)cc3)CC2)C(=O)N1CCc1ccccc1 (centres undefined),2,18,21,9,5,41*
O=C1/C(=N/n2cnnc2)c2ccccc2N1Cc1ccccc1,-26,6,-1,-4,6,1
COc1cccc(Nc2ccccc2C(=O)O)c1,-1,-4,5,7,8,13
SMILES,Furin inhibitor,KLK5 inh,FXIa inh 1536,thrombin 1536,m-calpain inh,FXIIa inh
Cc1ccc(OC(C)C(=O)N/N=C/c2ccccn2)cc1 (centres undefined),-19,2,0,-3,27,7
Cn1c(=O)c2c(nc(SCC(=O)N3CCc4ccccc43)n2Cc2ccc(F)cc2)n(C)c1=O,28*,/,/,/,/,/
Cn1nnnc1SCC(=O)NC1CCCCC1,-16,-20,27,1,57*,13
CCOC(=O)Cc1cc(=O)n2[nH]c(C)c(-c3ccc(Cl)cc3)c2n1,-16,-111,0,0,-59,3
CCCC1=C(C(=O)OCC)C(c2cc(Cl)cc(OC)c2OCC(=O)OCC)NC(=O)N1 (centres undefined),-16,-9,1,-2,-17,14
CCN(CC)CCCN1C(=O)CSC1c1ccc([N+](=O)[O-])cc1 (centres undefined),-5,0,-4,-6,2,4
O=C(NCC(c1cccnc1)N1CCN(c2ccccc2)CC1)OCc1ccccc1 (centres undefined),-20,1,5,2,-11,17
Cc1ccccc1CS(=O)(=O)Cc1ccc(C(=O)NCCCN2CC(C)CC(C)C2)o1 (centres undefined),-20,-4,-3,-1,-25,5
O=C(NC(=S)Nn1cnnc1)c1ccccc1Cl,-1,48*,34,45*,5,28
O=C1OCc2cc(NC(=O)C3CCCCC3)ccc21,-19,-25,-4,-5,52*,9
COc1ccc(NS(=O)(=O)c2ccc(NC(=S)NC(=O)C(C)C)cc2)cc1,-25,-3,-8,-7,2,-7
C=CCOc1ccccc1CNc1ccccc1C,-26,-9,19,2,-5,15
COC(=O)CNC(=O)CNC(=O)Nc1ccccc1Cl,-12,41*,-3,6,25,7
O=C(c1nc2ccccc2s1)N1CCN(c2ccccn2)CC1,-16,-18,-14,45*,-1,0
CCC(=O)n1nc(-c2cccnc2)nc1NCc1cccs1,-23,2,2,100*,-28,11
Cc1nn(-c2ccccc2)c(C)c1NC(=O)c1cccs1,-3,50*,7,16,10,12
COc1ccccc1/C=C1\NC(=S)N(CC2CCCO2)C1=O (centres undefined),4,-7,0,-4,6,4
O=C(c1cccs1)n1nc(-c2cccnc2)nc1NCc1ccco1,-16,-6,17,83*,11,12
Cc1ccccc1NC(=O)c1cccc(N2C(=O)C3C4CCC(C4)C3C2=O)c1 (centres undefined),-4,43*,15,21,19,21
O=C(CSc1nnc(C2CC2)n1Cc1ccccc1)NCc1ccccc1,0,3,-4,0,9,9
O=C(CSc1nc2ccccc2c(=O)[nH]1)c1ccccc1,-21,-7,10,5,-10,15
O=C1c2ccccc2C(=O)N1CCCCN(C(=O)c1ccc(Cl)s1)c1ccc(Cl)cc1,-4,-15,-4,-9,8,7
